Assay results reported in ChEMBL document CHEMBL1128671, “New (2-methoxyphenyl)piperazine derivatives as 5-HT1A receptor ligands with reduced alpha 1-adrenergic activity. Synthesis and structure-affinity relationships” (J Med Chem, 1995).

Columns and labels:
[1] = target: T1, 5-hydroxytryptamine receptor 1A (Rattus norvegicus, UniProt P19327); assay: In vitro ability to displace [3H]8-OH-DPAT from 5-hydroxytryptamine 1A receptor sites of rat brain cortex.
T1 sequence (P19327 whole entry): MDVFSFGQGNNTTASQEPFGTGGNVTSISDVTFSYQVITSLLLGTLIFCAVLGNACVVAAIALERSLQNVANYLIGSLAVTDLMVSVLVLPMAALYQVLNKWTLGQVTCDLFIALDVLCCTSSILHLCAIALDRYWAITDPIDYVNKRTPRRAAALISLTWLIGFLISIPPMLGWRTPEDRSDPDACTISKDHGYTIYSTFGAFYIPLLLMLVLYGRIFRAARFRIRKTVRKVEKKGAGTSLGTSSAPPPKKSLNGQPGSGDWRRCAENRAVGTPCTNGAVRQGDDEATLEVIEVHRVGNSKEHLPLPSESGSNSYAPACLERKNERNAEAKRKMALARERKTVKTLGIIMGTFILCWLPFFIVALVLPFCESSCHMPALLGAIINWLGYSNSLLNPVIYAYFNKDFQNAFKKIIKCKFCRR
Method in brief: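 Male Wistar rat cerebral cortex membranes in 50 mM Tris-HCl with 4 mM CaCl2, 0.1% ascorbate and 10 μM pargyline. Nonspecific binding defined with 10 μM 5-HT. Read by filtration and scintillation counting. Twelve displacer concentrations, triplicate samples, two experiments. IC50/Ki obtained by nonlinear regression.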

[2] = target: Adrenergic receptor alpha-1 (Oryctolagus cuniculus); assay: Antagonistic activity at Alpha-1 adrenergic receptor was performed on ring segments of rabbit thoracic aorta contracted by noradrenaline.

Row | SMILES | Ki [1] [nM] | pA2 [2]
1 | COc1ccccc1N1CCN(CCCCNC(=O)c2sccc2C)CC1 | 1.53 | 
2 | COc1ccccc1N1CCN(CCCCNC(=O)C2CC3CCC2C3)CC1 (stereo not given) | 0.23 | 
3 | COc1ccccc1N1CCN(CCCCNC(=O)C2CC3C=CC2C3)CC1 (stereo not given) | 0.38 | 8.53
4 | COc1ccccc1N1CCN(CCNC(=O)c2ccc(C)s2)CC1 | 2.29 | 
5 | COc1ccccc1N1CCN(CCNC(=O)c2sccc2C)CC1 | 3.09 | 
6 | COc1ccccc1N1CCN(CCCCNC(=O)Cc2ccsc2)CC1 | 17.5 | 
7 | COc1ccccc1N1CCN(CCCNC(=O)c2ccc[nH]2)CC1 | 201 | 
8 | COc1ccccc1N1CCN(CCCCNC(=O)c2ccc(C)s2)CC1 | 3.8 | < 7
9 | COc1ccccc1N1CCN(CCCCNC(=O)c2sccc2Cl)CC1 | 3.34 | 
10 | COc1ccccc1N1CCN(CCCCNC(=O)c2cccs2)CC1 | 2.34 | 9.16
11 | COc1ccccc1N1CCN(CCCCNC(=O)c2cccn2C)CC1.O=C(O)/C=C/C(=O)O | 0.74 | 7.72
12 | COc1ccccc1N1CCN(CCCCNC(=O)c2sccc2OC)CC1 | 32.1 | 
13 | COc1ccccc1N1CCN(CCNC(=O)Cc2ccsc2)CC1 | 32.3 | 
14 | COc1ccccc1N1CCN(CCNC(=O)C2CC3CCC2C3)CC1 (stereo not given) | 0.12 | 
15 | COc1ccccc1N1CCN(CCCCNC(=O)C2CCC3CCCC32)CC1 (stereo not given) | 0.63 | 
16 | COc1ccccc1N1CCN(CCCCNC(=O)C2CCCC2)CC1 | 1.88 | 
17 | COc1ccccc1N1CCN(CCNC(=O)C2CCCC2)CC1 | 4.68 | 
18 | COc1ccccc1N1CCN(CCCCNC(=O)c2cccnc2)CC1 | 25.2 | 
19 | COc1ccccc1N1CCN(CCNC(=O)C2CC3C=CC2C3)CC1 (stereo not given) | 0.27 | 
20 | COc1ccccc1N1CCN(CCCNC(=O)c2cccnc2)CC1 | 321 | 
21 | COc1ccccc1N1CCN(CCNC(=O)C2CCC3CCCC32)CC1 (stereo not given) | 0.24 | 
22 | COc1ccccc1N1CCN(CCNC(=O)c2cccnc2)CC1 | 362 | 
23 | COc1ccccc1N1CCN(CCNC(=O)c2ccsc2)CC1 | 6.83 | < 7
24 | COc1ccccc1N1CCN(CCCCNC(=O)c2ccc[nH]2)CC1 | 12.5 | 
25 | COc1ccccc1N1CCN(CCNC(=O)c2ccc[nH]2)CC1 | 20.3 | 
26 | COc1ccccc1N1CCN(CCCNC(=O)C2CCC3CCCC32)CC1 (stereo not given) | 11.6 | 
27 | COc1ccccc1N1CCN(CCCCNC(=O)c2ccsc2)CC1 | 2.2 | 
28 | COc1ccccc1N1CCN(CCNC(=O)c2cccn2C)CC1 | 1.19 | < 7
29 | COc1ccccc1N1CCN(CCCCNC(=O)c2ccco2)CC1 | 55.7 | 
